Experimental data as given in ChEMBL document CHEMBL2146398, “Novel interleukin-5 inhibitors based on hydroxyethylaminomethyl-4H-chromen-4-one scaffold” (Bioorg Med Chem, 2012).

molecular target: T1, Interleukin-5 (Mus musculus) (UniProt P04401); test: Inhibition of IL-5 in mouse Y16 cells at 30 uM after 48 hrs by WST1 assay; assay type: cell-based
T1 sequence (whole entry): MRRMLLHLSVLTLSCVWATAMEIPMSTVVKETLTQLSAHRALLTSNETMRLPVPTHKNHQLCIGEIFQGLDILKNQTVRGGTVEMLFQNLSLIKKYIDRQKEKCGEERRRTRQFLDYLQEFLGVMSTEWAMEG
How it was run: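 IL-5-dependent pro-B Y16 cells cultured 48 h with 3 units/mL mIL-5, with or without test sample. Proliferation read as cell metabolism by WST-1 reduction. […] Values are means of three independent experiments.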

Row | Compound | inhibition [%]
1 | O=c1c(CN(CCO)Cc2ccccc2)coc2cccc(OCC3CCCCC3)c12 | 94.8
2 | O=c1c(CN(CCO)Cc2ccc(Cl)cc2)coc2cccc(OCC3CCCCC3)c12 | 93.4
3 | Cc1ccc(CN(CCO)Cc2coc3cccc(OCC4CCCCC4)c3c2=O)cc1 | 94.3
4 | COc1ccc(CN(CCO)Cc2coc3cccc(OCC4CCCCC4)c3c2=O)cc1 | 94.1
5 | CCCN(CCO)Cc1coc2cccc(OCC3CCCCC3)c2c1=O | 93.7
6 | CCCCN(CCO)Cc1coc2cccc(OCC3CCCCC3)c2c1=O | 94
7 | O=c1c(CN(CCO)c2ccccc2)coc2cccc(OCC3CCCCC3)c12 | 94.4
8 | O=c1c(CN(CCO)Cc2ccncc2)coc2cccc(OCC3CCCCC3)c12 | 94
9 | O=c1c(CN(CCO)Cc2ccc(O)cc2)coc2cccc(OCC3CCCCC3)c12 | 93.7

More lines, now with the values ahead:

Row | inhibition [%] | Compound
10 | 56 | CN(CCO)Cc1coc2cccc(OCC3CCCCC3)c2c1=O
11 | 94.7 | O=c1c(CN(CCO)CC2CCCCC2)coc2cccc(OCC3CCCCC3)c12
12 | 79.2 | CCN(CCO)Cc1coc2cccc(OCC3CCCCC3)c2c1=O
13 | 90.2 | CC(C)N(CCO)Cc1coc2cccc(OCC3CCCCC3)c2c1=O
14 | 94.5 | O=c1c(CN(CCO)C2CCCCC2)coc2cccc(OCC3CCCCC3)c12
